# Results: ChEMBL document CHEMBL3259728, “Design, synthesis and biological evaluation of some novel substituted quinazolines as antitumor agents” (2014)
# Experiments:
# Format in all cases: functional
# [1] = Growth inhibition of human RXF393 cells assessed as cell growth at 10^-6 M after 48 hrs by SRB assay; settings: RXF 393, 48 h, read-out: Activity
# SNB-19 [2] = assay: Growth inhibition of human SNB19 cells assessed as cell growth at 10^-4 M after 48 hrs by SRB assay; settings: SNB-19, 48 h, read-out: Activity
# HCT-116 = assay: Growth inhibition of human HCT116 cells assessed as cell growth at 10^-5 M after 48 hrs by SRB assay; settings: HCT-116, 48 h, read-out: Activity
# MDA-MB-435 [3] = assay: Growth inhibition of human MDA-MB-435 cells assessed as cell growth at 10^-5 M after 48 hrs by SRB assay; settings: MDA-MB-435, 48 h, read-out: Activity
# SNB-19 [4] = assay: Growth inhibition of human SNB19 cells assessed as cell growth at 10^-7 M after 48 hrs by SRB assay; settings: SNB-19, 48 h, read-out: Activity
# T47D = assay: Growth inhibition of human T47D cells assessed as cell growth at 10^-7 M after 48 hrs by SRB assay; settings: read-out: Activity
# SNB-75 = assay: Growth inhibition of human SNB75 cells assessed as cell growth at 10^-4 M after 48 hrs by SRB assay; settings: SNB-75, 48 h, read-out: Activity
# SN12C = assay: Growth inhibition of human SN12C cells assessed as cell growth at 10^-6 M after 48 hrs by SRB assay; settings: read-out: Activity
# RPMI-8226 [5] = assay: Growth inhibition of human RPMI8226 cells assessed as cell growth at 10^-4 M after 48 hrs by SRB assay; settings: RPMI-8226, 48 h, read-out: Activity
# [6] = Growth inhibition of human OVCAR8 cells assessed as cell growth at 10^-8 M after 48 hrs by SRB assay; settings: OVCAR-8, 48 h, read-out: Activity
# [7] = Growth inhibition of human MOLT4 cells assessed as cell growth at 10^-7 M after 48 hrs by SRB assay; settings: MOLT-4, 48 h, read-out: Activity
# NCI-H226 = assay: Growth inhibition of human NCI-H226 cells assessed as cell growth at 10^-8 M after 48 hrs by SRB assay; settings: NCI-H226, 48 h, read-out: Activity
# [8] = Growth inhibition of human UO31 cells assessed as cell growth at 10^-4 M after 48 hrs by SRB assay; settings: UO-31, 48 h, read-out: Activity
# SK-MEL-5 = assay: Growth inhibition of human SK-MEL-5 cells assessed as cell growth at 10^-4 M after 48 hrs by SRB assay; settings: SK-MEL-5, 48 h, read-out: Activity
# SW-620 [9] = assay: Growth inhibition of human SW620 cells assessed as cell growth at 10^-8 M after 48 hrs by SRB assay; settings: SW-620, 48 h, read-out: Activity
# U-251 = assay: Cytotoxicity against human U251 cells after 48 hrs by SRB assay; settings: U-251, 48 h
# In short: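 NCI 60-cell-line panel, 48 h continuous exposure to five 10-fold dilutions from 10^-4 to 10^-8 M. SRB protein staining was read spectrophotometrically, with time-zero, untreated-control and treated absorbances. GI50, TGI and LC50 were derived from the percentage-growth formulas. Values outside the tested range are expressed as more or less than the maximum or minimum concentration.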
# [10] = Growth inhibition of human NCI-ADR-RES cells assessed as cell growth at 10^-8 M after 48 hrs by SRB assay; settings: read-out: Activity
# 786-0 = assay: Growth inhibition of human 786-0 cells assessed as cell growth at 10^-8 M after 48 hrs by SRB assay; settings: 786-0, 48 h, read-out: Activity
# In short: (§1)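 Five-dose NCI panel protocol. Each dose (10^-4 to 10^-8 M, 10-fold steps) was given as 48 h continuous exposure, and protein was measured by SRB staining. Percentage growth at each level is [(Ti−Tz)/(C−Tz)]×100, where Tz is time-zero absorbance and C is untreated control.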
# RPMI-8226 [11] = assay: Growth inhibition of human RPMI8226 cells assessed as cell growth at 10^-7 M after 48 hrs by SRB assay; settings: RPMI-8226, 48 h, read-out: Activity
# KM12 = assay: Growth inhibition of human KM12 cells assessed as cell growth at 10^-6 M after 48 hrs by SRB assay; settings: KM12, 48 h, read-out: Activity
# HT-29 = assay: Growth inhibition of human HT-29 cells assessed as cell growth at 10^-7 M after 48 hrs by SRB assay; settings: HT-29, 48 h, read-out: Activity
# NCI-H322M = assay: Growth inhibition of human NCI-H322M cells assessed as cell growth at 10^-7 M after 48 hrs by SRB assay; settings: read-out: Activity
# MDA-MB-435 [12] = assay: Growth inhibition of human MDA-MB-435 cells assessed as cell growth at 10^-8 M after 48 hrs by SRB assay; settings: MDA-MB-435, 48 h, read-out: Activity
# [13] = Growth inhibition of human RXF393 cells assessed as cell growth at 10^-8 M after 48 hrs by SRB assay; settings: RXF 393, 48 h, read-out: Activity
# A498 = assay: Growth inhibition of human A498 cells assessed as cell growth at 10^-4 M after 48 hrs by SRB assay; settings: A498, 48 h, read-out: Activity; in short: as §1
# [14] = Growth inhibition of human NCI-ADR-RES cells assessed as cell growth at 10^-4 M after 48 hrs by SRB assay; settings: read-out: Activity
# [15] = Growth inhibition of human OVCAR3 cells assessed as cell growth at 10^-5 M after 48 hrs by SRB assay; settings: OVCAR-3, 48 h, read-out: Activity
# SW-620 [16] = assay: Growth inhibition of human SW620 cells assessed as cell growth at 10^-7 M after 48 hrs by SRB assay; settings: SW-620, 48 h, read-out: Activity
# MDA-MB-468 [17] = assay: Growth inhibition of human MDA-MB-468 cells assessed as cell growth at 10^-4 M after 48 hrs by SRB assay; settings: MDA-MB-468, 48 h, read-out: Activity
# MDA-MB-231 = assay: Growth inhibition of human MDA-MB-231 cells assessed as cell growth at 10^-5 M after 48 hrs by SRB assay; settings: MDA-MB-231, 48 h, read-out: Activity
# MDA-MB-468 [18] = assay: Growth inhibition of human MDA-MB-468 cells assessed as cell growth at 10^-6 M after 48 hrs by SRB assay; settings: MDA-MB-468, 48 h, read-out: Activity
# [19] = Growth inhibition of human OVCAR5 cells assessed as cell growth at 10^-5 M after 48 hrs by SRB assay; settings: OVCAR-5, 48 h, read-out: Activity
structure (smiles),measurement,setting,value
Cc1ccc(-c2nc3ccc(Cl)cc3c(=O)n2/N=C/c2ccccc2)cc1,growth at 1 µM,[1],90%
same,growth at 100 µM,SNB-19 [2],10%
same,growth at 10 µM,HCT-116,37%
same,growth at 10 µM,MDA-MB-435 [3],59%
same,growth at 0.1 µM,SNB-19 [4],93%
same,growth at 0.1 µM,T47D,88%
same,growth at 100 µM,SNB-75,-43%
same,growth at 1 µM,SN12C,91%
same,growth at 100 µM,RPMI-8226 [5],60%
same,growth at 0.01 µM,[6],101%
same,growth at 0.1 µM,[7],96%
same,growth at 0.01 µM,NCI-H226,91%
same,growth at 100 µM,[8],39%
same,growth at 100 µM,SK-MEL-5,34%
same,growth at 0.01 µM,SW-620 [9],96%
same,GI50,U-251; read-out: GI50,5.05 µM
same,CC50,U-251; read-out: LC50 (the source's name),> 100 µM
same,TGI,U-251; read-out: TGI,> 100 µM
same,GI50,U-251; read-out: pGI50 (converted),5.01 µM
same,CC50,U-251; read-out: pLC50 (the source's name) (converted),> 100 µM
same,TGI,U-251; read-out: pTGI,> 100 µM
same,growth at 0.01 µM,[10],98%
same,growth at 0.01 µM,786-0,90%
same,growth at 0.1 µM,RPMI-8226 [11],94%
same,growth at 1 µM,KM12,91%
same,growth at 0.1 µM,HT-29,93%
same,growth at 0.1 µM,NCI-H322M,76%
same,growth at 0.01 µM,MDA-MB-435 [12],98%
same,growth at 0.01 µM,[13],97%
same,growth at 100 µM,A498,17%
same,growth at 100 µM,[14],36%
same,growth at 10 µM,[15],34%
same,growth at 0.1 µM,SW-620 [16],93%
same,growth at 100 µM,MDA-MB-468 [17],45%
same,growth at 10 µM,MDA-MB-231,33%
same,growth at 1 µM,MDA-MB-468 [18],92%
same,growth at 10 µM,[19],74%
